Values after ≈ are worked out from the molar mass of the structure shown.
How the values were obtained:
[1] = tested on: HeLa; test: Toxicity against human HeLa cells at 2 ug/ml incubated for 48 hrs by MTT assay; assay type: cell-based
Outline: (§1)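 HeLa cells kept in DMEM with 10% FBS and penicillin-streptomycin (100 U/mL) at 37 °C, 5% CO₂, split with 0.25% trypsin at 80–90% confluence. After 3 passages, about 1 × 10⁴ cells per well were seeded and left overnight to attach. Compound exposure 48 h. MTT (5 mg/mL in PBS) added for 4 h, formazan dissolved in DMSO, OD read at 570 nm.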

[2] = tested on: HeLa; test: Toxicity against human HeLa cells at 1 ug/ml incubated for 48 hrs by MTT assay; assay type: cell-based; outline: as §1
[3] = tested on: Staphylococcus aureus; test: Potency index, ratio of MIC for oxacillin to MIC for compound against quinolone-resistant Staphylococcus aureus CCARM 3505 incubated for 24 hrs serial dilution method; assay type: functional
[4] = tested on: Staphylococcus aureus; test: Potency index, ratio of MIC for oxacillin to MIC for compound against quinolone-resistant Staphylococcus aureus CCARM 3519 incubated for 24 hrs serial dilution method; assay type: functional
[5] = tested on: Staphylococcus aureus; test: Potency index, ratio of MIC for oxacillin to MIC for compound against multidrug-resistant Staphylococcus aureus CCARM 3506 incubated for 24 hrs serial dilution method; assay type: functional
[6] = tested on: Staphylococcus aureus; test: Potency index, ratio of MIC for oxacillin to MIC for compound against multidrug-resistant Staphylococcus aureus CCARM 3167 incubated for 24 hrs serial dilution method; assay type: functional
[7] = tested on: Staphylococcus aureus; test: Potency index, ratio of MIC for norfloxacin to MIC for compound against quinolone-resistant Staphylococcus aureus CCARM 3519 incubated for 24 hrs serial dilution method; assay type: functional
[8] = tested on: Staphylococcus aureus; test: Potency index, ratio of MIC for norfloxacin to MIC for compound against quinolone-resistant Staphylococcus aureus CCARM 3505 incubated for 24 hrs serial dilution method; assay type: functional
[9] = tested on: Staphylococcus aureus; test: Potency index, ratio of MIC for norfloxacin to MIC for compound against multidrug-resistant Staphylococcus aureus CCARM 3506 incubated for 24 hrs serial dilution method; assay type: functional
[10] = tested on: Staphylococcus aureus; test: Potency index, ratio of MIC for norfloxacin to MIC for compound against multidrug-resistant Staphylococcus aureus CCARM 3167 incubated for 24 hrs serial dilution method; assay type: functional
[11] = Toxicity against human HeLa cells incubated for 48 hrs by MTT assay; assay type: cell-based; outline: as §1
[12] = tested on: Staphylococcus aureus; test: Antibacterial activity against quinolone-resistant Staphylococcus aureus CCARM 3519 incubated for 24 hrs serial dilution method; assay type: functional; details: CCARM 3519, 24 h
[13] = tested on: Staphylococcus aureus; test: Antibacterial activity against quinolone-resistant Staphylococcus aureus CCARM 3505 incubated for 24 hrs serial dilution method; assay type: functional; details: CCARM 3505, 24 h
[14] = tested on: Staphylococcus aureus; test: Antibacterial activity against multidrug-resistant Staphylococcus aureus CCARM 3506 incubated for 24 hrs serial dilution method; assay type: functional; details: CCARM 3506, 24 h
[15] = tested on: Staphylococcus aureus; test: Antibacterial activity against multidrug-resistant Staphylococcus aureus CCARM 3167 incubated for 24 hrs serial dilution method; assay type: functional; details: CCARM 3167, 24 h
[16] = tested on: Escherichia coli; test: Antibacterial activity against Escherichia coli 1356 incubated for 24 hrs serial dilution method; assay type: functional; details: Escherichia coli, 1356, 24 h
[17] = tested on: Staphylococcus aureus; test: Antibacterial activity against Staphylococcus aureus KCTC 503 incubated for 24 hrs serial dilution method; assay type: functional; details: KCTC 503, 24 h
[18] = tested on: Staphylococcus aureus; test: Antibacterial activity against Staphylococcus aureus KCTC 209 incubated for 24 hrs serial dilution method; assay type: functional; details: KCTC 209, 24 h
[19] = tested on: Staphylococcus aureus; test: Antibacterial activity against Staphylococcus aureus RN 4220 incubated for 24 hrs serial dilution method; assay type: functional; details: RN 4220, 24 h

SMILES	Activity [1]	Activity [2]	Ratio [3]	Ratio [4]	Ratio [5]	Ratio [6]	Ratio [7]	Ratio [8]	Ratio [9]	Ratio [10]	IC50 at 48 h ([11]; read-out: IC50) [µg/mL]	MIC [12] [µg/mL]	MIC [13] [µg/mL]	MIC [14] [µg/mL]	MIC [15] [µg/mL]	MIC [16] [µg/mL]	MIC [17] [µg/mL]	MIC [18] [µg/mL]	MIC [19] [µg/mL]	IC50 at 48 h [11] [µg/mL]
Cc1nn(-c2ccccc2)c(Oc2ccc(Cl)cc2Cl)c1/C=C1\SC(=S)N([C@@H](Cc2c[nH]c3ccccc23)C(=O)O)C1=O	Non-toxic	Non-toxic	64	64	64	64	4	4	4	4	5.76 (≈ 8.87 µM)	1 (≈ 1.54 µM)	1 (≈ 1.54 µM)	1 (≈ 1.54 µM)	1 (≈ 1.54 µM)	> 64	> 64	> 64	2 (≈ 3.08 µM)	–
Cc1nn(-c2ccccc2)c(Oc2ccc(Br)cc2)c1/C=C1\SC(=S)N([C@@H](Cc2c[nH]c3ccccc23)C(=O)O)C1=O	–	–	64	64	64	64	4	4	4	4	–	1 (≈ 1.52 µM)	1 (≈ 1.52 µM)	1 (≈ 1.52 µM)	1 (≈ 1.52 µM)	> 64	> 64	> 64	2 (≈ 3.03 µM)	–
Cc1nn(-c2ccccc2)c(Oc2ccc(Cl)cc2Cl)c1/C=C1\SC(=S)N([C@@H](Cc2ccccc2)C(=O)O)C1=O	Non-toxic	Non-toxic	32	32	32	32	8	8	8	8	–	2 (≈ 3.28 µM)	2 (≈ 3.28 µM)	1 (≈ 1.64 µM)	1 (≈ 1.64 µM)	> 64	> 64	> 64	2 (≈ 3.28 µM)	3.54 (≈ 5.8 µM)
